Calls of active or inactive are those of the source. The rule behind the calls is not given here.
Experiments:
[1] = system: LuCaP-77 CR cell; conditions: Homo sapiens, dose 100.0 mg/kg, time 7.0 day
[2] = system: Hs 695T; assay: Antiproliferative activity against human Hs 695T cells assessed as inhibition of cell viability incubated for 3 to 5 days by Celltiter-Glo luminescent assay; format: functional, cell-based
[3] = target: Serine/threonine-protein kinase Nek2 (Homo sapiens, UniProt P51955); assay: Inhibition of Nek2 (unknown origin)
[4] = target: cGMP-dependent protein kinase 1 (Homo sapiens, UniProt Q13976); assay: Inhibition of PKG1alpha (unknown origin)
[5] = target: Serine/threonine-protein kinase PLK3 (Homo sapiens, UniProt Q9H4B4); assay: Inhibition of Plk3 (unknown origin)
[6] = system: LuCaP-77 CR cell; conditions: Homo sapiens, dose 100.0 mg/kg, time 7.0 day; remark: listed apart in the source
[7] = target: T1, CREB-binding protein/Histone acetyltransferase p300 (Homo sapiens, UniProt Q09472+Q92793); assay: Inhibition of p300/CBP in human 22Rv1 cells assessed as reduction in H3K18Ac level incubated for 1 hr by Hoechst 33342 staining based high content microscopy analysis; format: cell-based
In short: (§1)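 Cells received an 8-point half-log dilution series from 10 µM. They were then fixed in 10% formaldehyde (10 min, RT), permeabilised with 0.1% Triton X-100 and blocked with 1% BSA for 1 h. Primary antibodies were applied overnight at 4 °C, followed by Alexa488 anti-rabbit, Alexa555 anti-mouse and Hoechst 33342 for 1 h. Fifteen fields per well were imaged and average mean intensity taken. EC50 came from a sigmoidal fit.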

[8] = system: SU-DHL-5; assay: Antiproliferative activity against human SuDHL5 cells assessed as inhibition of cell viability incubated for 3 to 5 days by Celltiter-Glo luminescent assay; format: functional, cell-based
[9] = system: LuCaP-77 CR cell; conditions: Homo sapiens, dose 100.0 mg/kg, time 7.0 day; remark: listed apart in the source
[10] = target: Serine/threonine-protein kinase 4 (Homo sapiens, UniProt Q13043); assay: Inhibition of MST1 (unknown origin)
[11] = target: Calcium/calmodulin-dependent protein kinase type II subunit alpha (Homo sapiens, UniProt Q9UQM7); assay: Inhibition of CAMK2A (unknown origin)
[12] = Toxicity in CB17 SCID mouse xenografted with human LuCaP-77 CR cell assessed as body weight loss at 100 mg/kg, ip BID administered for 7 days relative to control; format: organism-based; conditions: in vivo, 168 h, time 7 day
[13] = system: HCC1395; assay: Antiproliferative activity against human HCC1395 cells assessed as inhibition of cell viability incubated for 3 to 5 days by Celltiter-Glo luminescent assay; format: functional, cell-based
[14] = system: DU-145; assay: Antiproliferative activity against human DU-145 cells assessed as inhibition of cell viability incubated for 3 to 5 days by Celltiter-Glo luminescent assay; format: functional, cell-based
[15] = system: MDA-MB-231; assay: Antiproliferative activity against human MDA-MB-231 cells assessed as inhibition of cell viability incubated for 3 to 5 days by Celltiter-Glo luminescent assay; format: functional, cell-based
[16] = target: Macrophage colony-stimulating factor 1 receptor (Homo sapiens, UniProt P07333); assay: Inhibition of CSF1R (unknown origin)
[17] = target: Dual specificity mitogen-activated protein kinase kinase 2 (Homo sapiens, UniProt P36507); assay: Inhibition of MEK2 (unknown origin)
[18] = system: OCI-AML-5; assay: Antiproliferative activity against human OCI-AML5 cells assessed as inhibition of cell viability incubated for 3 to 5 days by Celltiter-Glo luminescent assay; format: functional, cell-based
[19] = system: RCK8; assay: Antiproliferative activity against human RCK8 cells assessed as inhibition of cell viability incubated for 3 to 5 days by Celltiter-Glo luminescent assay; format: functional, cell-based
[20] = system: HT-144; assay: Antiproliferative activity against human HT-144 cells assessed as inhibition of cell viability incubated for 3 to 5 days by Celltiter-Glo luminescent assay; format: functional, cell-based
[21] = system: L-363; assay: Antiproliferative activity against human L-363 cells assessed as inhibition of cell viability incubated for 3 to 5 days by Celltiter-Glo luminescent assay; format: functional, cell-based
[22] = system: DB; assay: Antiproliferative activity against human DB cells assessed as inhibition of cell viability incubated for 3 to 5 days by Celltiter-Glo luminescent assay; format: functional, cell-based
[23] = target: Proto-oncogene tyrosine-protein kinase receptor Ret (Homo sapiens, UniProt P07949); assay: Inhibition of Ret (unknown origin)
[24] = system: HT; assay: Antiproliferative activity against human HT cells assessed as inhibition of cell viability incubated for 3 to 5 days by Celltiter-Glo luminescent assay; format: functional, cell-based
[25] = system: U-937; assay: Antiproliferative activity against human U937 cells assessed as inhibition of cell viability incubated for 3 to 5 days by Celltiter-Glo luminescent assay; format: functional, cell-based
[26] = system: CA46; assay: Antiproliferative activity against human CA46 cells assessed as inhibition of cell viability incubated for 3 to 5 days by Celltiter-Glo luminescent assay; format: functional, cell-based
[27] = target: Serine/threonine-protein kinase TAO2 (Homo sapiens, UniProt Q9UL54); assay: Inhibition of TAOK2 (unknown origin)
[28] = system: A-375; assay: Antiproliferative activity against human A-375 cells assessed as inhibition of cell viability incubated for 3 to 5 days by Celltiter-Glo luminescent assay; format: functional, cell-based
[29] = system: Calu-6; assay: Antiproliferative activity against human Calu-6 cells assessed as inhibition of cell viability incubated for 3 to 5 days by Celltiter-Glo luminescent assay; format: functional, cell-based
[30] = target: High affinity nerve growth factor receptor (Homo sapiens, UniProt P04629); assay: Inhibition of TrkA (unknown origin)
[31] = target: T1, CREB-binding protein/Histone acetyltransferase p300; assay: Inhibition of p300/CBP in human 22Rv1 cells assessed as reduction in H3K9Ac level incubated for 3 hrs by Hoechst 33342 staining based high content microscopy analysis; format: cell-based
In short: as §1

[32] = Half life in CB17 SCID mouse xenografted with LuCaP-77 CR cell at 50 mg/kg, ip administered for 7 days; format: ADME, organism-based; conditions: in vivo, time 7 day
[33] = Half life in CB17 SCID mouse xenografted with LuCaP-77 CR cell at 100 mg/kg, ip administered for 7 days; format: ADME, organism-based; conditions: in vivo, time 7 day
[34] = system: ULA; assay: Antiproliferative activity against human ULA cells assessed as inhibition of cell viability incubated for 3 to 5 days by Celltiter-Glo luminescent assay; format: functional, cell-based
[35] = target: Vascular endothelial growth factor receptor 2 (Homo sapiens, UniProt P35968); assay: Inhibition of Kdr (unknown origin)
[36] = system: NCI-H2444; assay: Antiproliferative activity against human NCI-H2444 cells assessed as inhibition of cell viability incubated for 3 to 5 days by Celltiter-Glo luminescent assay; format: functional, cell-based
[37] = target: G protein-coupled receptor kinase 5 (Homo sapiens, UniProt P34947); assay: Inhibition of GRK5 (unknown origin)
[38] = target: Mitogen-activated protein kinase kinase kinase 10 (Homo sapiens, UniProt Q02779); assay: Inhibition of MAP3K10 (unknown origin)
[39] = target: Focal adhesion kinase 1 (Homo sapiens, UniProt Q05397); assay: Inhibition of FAK (unknown origin)
[40] = system: MDA-MB-436; assay: Antiproliferative activity against human MDA-MB-436 cells assessed as inhibition of cell viability incubated for 3 to 5 days by Celltiter-Glo luminescent assay; format: functional, cell-based

T1 sequence (Q09472 whole entry, looked up): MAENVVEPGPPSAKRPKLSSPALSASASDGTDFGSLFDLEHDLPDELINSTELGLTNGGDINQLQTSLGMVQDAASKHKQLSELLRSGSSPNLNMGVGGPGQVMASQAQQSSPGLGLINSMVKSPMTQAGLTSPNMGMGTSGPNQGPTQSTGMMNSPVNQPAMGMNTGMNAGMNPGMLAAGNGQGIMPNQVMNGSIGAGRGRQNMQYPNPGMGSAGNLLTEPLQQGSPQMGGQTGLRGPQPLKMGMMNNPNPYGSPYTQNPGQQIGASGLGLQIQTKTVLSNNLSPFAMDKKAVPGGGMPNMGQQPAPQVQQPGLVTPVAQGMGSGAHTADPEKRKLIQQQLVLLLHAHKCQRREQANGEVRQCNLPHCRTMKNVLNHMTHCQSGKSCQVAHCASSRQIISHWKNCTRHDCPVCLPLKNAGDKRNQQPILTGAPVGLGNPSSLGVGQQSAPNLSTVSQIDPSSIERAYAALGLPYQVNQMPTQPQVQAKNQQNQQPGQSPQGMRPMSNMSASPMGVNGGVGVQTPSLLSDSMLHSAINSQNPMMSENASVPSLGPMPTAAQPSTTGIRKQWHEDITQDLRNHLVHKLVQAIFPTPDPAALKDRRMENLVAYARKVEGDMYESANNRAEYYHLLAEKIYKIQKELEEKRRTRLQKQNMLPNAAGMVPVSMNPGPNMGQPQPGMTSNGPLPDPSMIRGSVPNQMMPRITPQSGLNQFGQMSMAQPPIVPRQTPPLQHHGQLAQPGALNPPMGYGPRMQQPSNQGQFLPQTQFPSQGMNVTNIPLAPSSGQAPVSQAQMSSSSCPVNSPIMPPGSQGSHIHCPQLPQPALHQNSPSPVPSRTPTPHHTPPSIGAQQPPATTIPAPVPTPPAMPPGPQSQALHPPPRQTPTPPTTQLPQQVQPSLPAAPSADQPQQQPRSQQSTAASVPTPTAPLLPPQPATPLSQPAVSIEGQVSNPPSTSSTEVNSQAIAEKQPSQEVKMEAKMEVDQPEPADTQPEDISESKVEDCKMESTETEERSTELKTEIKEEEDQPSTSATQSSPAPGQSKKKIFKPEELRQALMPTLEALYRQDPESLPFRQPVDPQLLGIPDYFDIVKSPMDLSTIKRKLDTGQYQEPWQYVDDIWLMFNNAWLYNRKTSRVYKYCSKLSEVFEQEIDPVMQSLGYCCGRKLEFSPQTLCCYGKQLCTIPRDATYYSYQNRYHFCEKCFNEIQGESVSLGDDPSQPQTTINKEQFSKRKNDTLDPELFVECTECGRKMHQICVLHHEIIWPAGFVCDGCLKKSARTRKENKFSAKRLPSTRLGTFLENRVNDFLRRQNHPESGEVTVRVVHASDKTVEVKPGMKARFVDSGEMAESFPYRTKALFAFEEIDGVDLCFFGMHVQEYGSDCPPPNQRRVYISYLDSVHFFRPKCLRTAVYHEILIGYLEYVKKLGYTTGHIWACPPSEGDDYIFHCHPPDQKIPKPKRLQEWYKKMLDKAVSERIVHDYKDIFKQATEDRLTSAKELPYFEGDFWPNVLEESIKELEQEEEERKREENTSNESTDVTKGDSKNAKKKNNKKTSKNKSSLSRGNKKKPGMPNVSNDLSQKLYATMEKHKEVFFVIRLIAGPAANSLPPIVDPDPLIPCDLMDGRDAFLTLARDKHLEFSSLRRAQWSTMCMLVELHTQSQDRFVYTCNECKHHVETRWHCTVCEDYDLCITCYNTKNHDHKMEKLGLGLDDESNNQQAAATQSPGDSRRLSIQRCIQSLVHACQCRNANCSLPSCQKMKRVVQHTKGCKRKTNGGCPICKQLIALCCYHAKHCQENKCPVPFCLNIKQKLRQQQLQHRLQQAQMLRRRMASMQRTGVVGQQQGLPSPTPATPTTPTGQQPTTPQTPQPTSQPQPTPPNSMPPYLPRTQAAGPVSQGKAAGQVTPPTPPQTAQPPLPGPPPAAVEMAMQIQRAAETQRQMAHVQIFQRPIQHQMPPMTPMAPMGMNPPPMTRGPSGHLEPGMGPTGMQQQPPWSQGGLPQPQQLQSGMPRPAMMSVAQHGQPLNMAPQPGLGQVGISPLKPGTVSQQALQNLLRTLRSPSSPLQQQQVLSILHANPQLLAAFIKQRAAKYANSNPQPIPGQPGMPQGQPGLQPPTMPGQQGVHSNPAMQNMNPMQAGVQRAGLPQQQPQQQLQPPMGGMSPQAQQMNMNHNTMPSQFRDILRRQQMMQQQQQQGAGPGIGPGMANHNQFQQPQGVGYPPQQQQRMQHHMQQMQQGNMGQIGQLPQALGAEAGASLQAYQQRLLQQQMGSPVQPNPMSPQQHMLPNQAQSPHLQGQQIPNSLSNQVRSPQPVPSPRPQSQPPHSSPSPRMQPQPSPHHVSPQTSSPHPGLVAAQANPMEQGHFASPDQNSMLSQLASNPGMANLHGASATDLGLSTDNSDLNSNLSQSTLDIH
T1 sequence (Q92793 whole entry, looked up): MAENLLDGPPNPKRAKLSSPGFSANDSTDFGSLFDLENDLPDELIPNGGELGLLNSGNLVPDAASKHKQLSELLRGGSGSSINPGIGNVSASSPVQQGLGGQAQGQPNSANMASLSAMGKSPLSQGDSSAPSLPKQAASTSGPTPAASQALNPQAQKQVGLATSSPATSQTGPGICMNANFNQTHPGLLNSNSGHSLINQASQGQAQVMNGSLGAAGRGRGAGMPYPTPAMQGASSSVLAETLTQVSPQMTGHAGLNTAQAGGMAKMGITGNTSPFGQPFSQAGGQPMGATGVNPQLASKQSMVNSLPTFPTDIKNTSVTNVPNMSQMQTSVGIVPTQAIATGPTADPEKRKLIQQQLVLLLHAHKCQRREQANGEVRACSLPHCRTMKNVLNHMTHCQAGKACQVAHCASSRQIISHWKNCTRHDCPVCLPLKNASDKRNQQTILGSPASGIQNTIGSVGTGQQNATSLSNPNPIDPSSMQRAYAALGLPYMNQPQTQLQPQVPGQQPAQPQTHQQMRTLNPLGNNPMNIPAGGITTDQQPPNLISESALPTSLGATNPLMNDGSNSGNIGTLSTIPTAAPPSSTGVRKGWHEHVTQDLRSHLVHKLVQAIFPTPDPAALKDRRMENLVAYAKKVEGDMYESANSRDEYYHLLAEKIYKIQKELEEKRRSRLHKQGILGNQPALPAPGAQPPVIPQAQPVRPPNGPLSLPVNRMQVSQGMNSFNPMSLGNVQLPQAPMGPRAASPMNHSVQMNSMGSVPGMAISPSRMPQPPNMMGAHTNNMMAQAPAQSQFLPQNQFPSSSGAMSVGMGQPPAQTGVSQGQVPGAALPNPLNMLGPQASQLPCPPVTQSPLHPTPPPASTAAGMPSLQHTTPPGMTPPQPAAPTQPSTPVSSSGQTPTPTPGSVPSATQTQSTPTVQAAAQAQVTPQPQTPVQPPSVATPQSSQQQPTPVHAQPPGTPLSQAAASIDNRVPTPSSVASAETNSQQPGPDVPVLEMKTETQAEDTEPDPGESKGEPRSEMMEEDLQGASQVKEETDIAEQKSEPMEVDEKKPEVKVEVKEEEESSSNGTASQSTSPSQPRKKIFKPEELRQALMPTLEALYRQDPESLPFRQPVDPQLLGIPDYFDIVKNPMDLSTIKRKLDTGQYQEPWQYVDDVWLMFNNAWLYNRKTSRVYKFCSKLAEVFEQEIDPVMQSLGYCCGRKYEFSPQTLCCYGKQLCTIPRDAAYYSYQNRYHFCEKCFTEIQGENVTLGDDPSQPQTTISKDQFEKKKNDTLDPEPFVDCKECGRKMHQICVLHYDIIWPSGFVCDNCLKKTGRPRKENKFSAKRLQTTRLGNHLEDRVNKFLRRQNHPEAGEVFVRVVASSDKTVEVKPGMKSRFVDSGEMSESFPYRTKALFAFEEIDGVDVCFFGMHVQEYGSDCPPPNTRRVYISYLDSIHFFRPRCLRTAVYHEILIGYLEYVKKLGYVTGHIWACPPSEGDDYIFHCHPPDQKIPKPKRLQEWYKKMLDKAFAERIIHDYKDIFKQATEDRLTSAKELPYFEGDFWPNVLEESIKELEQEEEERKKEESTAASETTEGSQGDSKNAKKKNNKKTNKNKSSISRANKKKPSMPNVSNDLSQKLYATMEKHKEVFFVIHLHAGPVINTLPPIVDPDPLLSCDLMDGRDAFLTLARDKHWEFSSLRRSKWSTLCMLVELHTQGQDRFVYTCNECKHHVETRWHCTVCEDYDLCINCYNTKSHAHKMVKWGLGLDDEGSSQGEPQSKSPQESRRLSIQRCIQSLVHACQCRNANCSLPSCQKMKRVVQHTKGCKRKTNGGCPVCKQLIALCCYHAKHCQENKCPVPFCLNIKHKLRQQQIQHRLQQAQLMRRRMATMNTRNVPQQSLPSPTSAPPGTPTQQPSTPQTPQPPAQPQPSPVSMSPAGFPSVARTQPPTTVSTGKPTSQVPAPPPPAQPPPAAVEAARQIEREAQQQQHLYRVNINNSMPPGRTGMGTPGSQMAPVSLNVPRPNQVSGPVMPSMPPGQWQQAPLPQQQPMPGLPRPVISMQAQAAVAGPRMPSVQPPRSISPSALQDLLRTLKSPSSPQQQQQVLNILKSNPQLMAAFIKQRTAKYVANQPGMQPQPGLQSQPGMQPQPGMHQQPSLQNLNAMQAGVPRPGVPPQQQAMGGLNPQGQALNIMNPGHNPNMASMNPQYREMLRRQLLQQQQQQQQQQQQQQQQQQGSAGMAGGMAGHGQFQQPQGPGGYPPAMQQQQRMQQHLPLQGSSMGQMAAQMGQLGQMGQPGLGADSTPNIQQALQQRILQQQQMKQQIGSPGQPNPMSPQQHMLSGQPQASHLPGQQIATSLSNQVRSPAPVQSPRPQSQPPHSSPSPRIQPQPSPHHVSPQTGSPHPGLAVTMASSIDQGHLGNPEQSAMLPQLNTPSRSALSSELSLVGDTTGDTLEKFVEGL

For `CNC(=O)Nc1ccc2c(c1)CC[C@@]21OC(=O)N(CC(=O)N(Cc2ccc(F)cc2)[C@@H](C)C(F)(F)F)C1=O` [A-485], the inhibition [1] was “inactive”, the EC50 [2] was 3.57 µM and the IC50 [3] was greater than 10 µM. For the same compound, the IC50 [4] was greater than 10 µM, the IC50 [5] was 2.69 µM and the inhibition [6] was “Active”. The INH [7] was 2.39 µM, the EC50 [8] was 0.76 µM and the inhibition [9] was “Active”. It also gave an IC50 [10] greater than 10 µM, an IC50 [11] greater than 10 µM and an Activity [12] of 9%. For the same compound, the EC50 [13] was greater than 10 µM, the EC50 [14] was greater than 10 µM and the EC50 [15] was greater than 10 µM. For the same compound, the IC50 [16] was greater than 10 µM, the IC50 [17] was greater than 10 µM and the EC50 [18] was 4.86 µM. It also gave an EC50 [19] of 0.59 µM, an EC50 [20] of 3.08 µM and an EC50 [21] of 0.51 µM. For the same compound, the EC50 [22] was 0.77 µM, the IC50 [23] was greater than 10 µM and the EC50 [24] was greater than 10 µM. The EC50 [25] was greater than 10 µM, the EC50 [26] was 0.48 µM and the IC50 [27] was greater than 10 µM. For the same compound, the EC50 [28] was greater than 10 µM, the EC50 [29] was 8.57 µM and the IC50 [30] was greater than 10 µM. For the same compound, the INH [31] was greater than 10 µM, the half-life [32] was 1.9 h and the half-life [33] was 1.7 h. The EC50 [34] was 0.55 µM, the IC50 [35] was greater than 10 µM and the EC50 [36] was 5.92 µM. The IC50 [37] was greater than 10 µM, the IC50 [38] was greater than 10 µM and the IC50 [39] was greater than 10 µM. The EC50 [40] was greater than 10 µM.

Reference: ChEMBL document CHEMBL5649168, “Discovery of a selective catalytic p300/CBP inhibitor that targets lineage-specific tumours” (Nature, 2017)
